Calb FLC = C. albicans growth modulation with fluconazole; growth inhibition, % (test concentration not listed); hit rate 0.57% among 300,000; C. albicans CaCi-2 (fluconazole-resistant clinical isolate) + fluconazole, Alamar Blue growth, 48 h; AID 1979;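 active means growth inhibition above about 58% in most replicates, limit read from the data, passing the limit was not always enough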;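 further: all wells also contain fluconazole at 8 µg/ml as a sub-toxic cotreatment; 0% = median of DMSO wells and 100% = median of geldanamycin control wells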
NALP1 yeast inh = blocks the NALP1 inflammasome reconstituted in yeast; hit rate 0.61% among 280,000; inhibition, % at 10 µM; S. cerevisiae NALP1/ASC/caspase-1 growth, X-gal OD620, 72 h; in the data active means inhibition mostly above about 24%, no sharp cut-off; inactive means mostly below about 32%
NALP3 yeast inh = NALP3 inhibition in yeast. Yeast reconstituted NLRP3/ASC/caspase-1, beta-gal luminescence, 24 h. inhibition, % at 10 µM. hit rate 0.39% among 330,000;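 active means inhibition of 50% or more; inactive means inhibition below 50%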;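 further: plate controls were induced DMSO wells for no effect and uninduced yeast grown without galactose for full effect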
ALR inh = inhibitors of human sulfhydryl oxidase ALR; purified ALR, DTT oxidation, H2O2 HRP-luminol luminescence; inhibition, % (concentration not given with the values); hit rate 3.8% among 290,000; AID 485317;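 active means mean replicate inhibition above about 79%, with every replicate also reaching it, limit read from the data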
Target sequence (P55789 whole entry, looked up): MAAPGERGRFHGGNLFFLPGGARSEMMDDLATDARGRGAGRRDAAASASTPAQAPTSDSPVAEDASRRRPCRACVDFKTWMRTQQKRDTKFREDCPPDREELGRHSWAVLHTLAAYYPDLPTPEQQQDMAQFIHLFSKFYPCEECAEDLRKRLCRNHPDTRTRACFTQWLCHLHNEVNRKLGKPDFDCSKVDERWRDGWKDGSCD
ATG4B inh = ATG4B (human) cysteine protease inhibition; AID 504462; inhibition, % at 8.33 µM; hit rate 0.51% among 340,000; Q9Y4P1; ATG4B cleavage of LC3-PLA2, NBD-HPC fluorescence, 1 h; in the data active means inhibition above about 40%
UCH37 DUB inh = blocks the human deubiquitinase UCH37. Q9Y5K5. purified proteasome/UCH37, Ub-AMC cleavage fluorescence. inhibition, % (no concentration beside the values). hit rate 0.33% among 330,000. AID 588478;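 active means mean inhibition over replicate wells above about 20%, limit read from the data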;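 further: 0% = compound-free wells with enzyme and 100% = wells lacking proteasome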
Target sequence (Q9Y5K5 whole entry, looked up): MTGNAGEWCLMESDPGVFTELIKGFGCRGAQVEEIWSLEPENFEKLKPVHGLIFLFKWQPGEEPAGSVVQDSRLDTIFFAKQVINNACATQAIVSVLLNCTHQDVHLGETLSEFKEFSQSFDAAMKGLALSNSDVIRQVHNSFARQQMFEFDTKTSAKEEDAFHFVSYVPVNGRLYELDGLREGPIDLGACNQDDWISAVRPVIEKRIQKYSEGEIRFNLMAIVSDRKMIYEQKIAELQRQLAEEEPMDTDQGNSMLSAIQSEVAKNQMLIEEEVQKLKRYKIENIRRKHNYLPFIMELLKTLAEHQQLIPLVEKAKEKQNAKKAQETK
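system = Proteasome-associated human UCH37 deubiquitinase | amount = 0.15 nM proteasome as dispensed | medium = pH 7.4 Tris-HCl (50 mM) with ovalbumin, ATP-MgCl2, DTT | incubation = 30 min preincubation with enzyme, 25 min cleavage at room temperature | detection = AMC fluorescence 355/460 nm | read-out basis = percent inhibition | controls = no-proteasome and no-compound wells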
* = called active by the depositor. An excerpt weighted towards active compounds, which were near 4.8% of everything screened.

For COC(=O)c1ccc(CSc2nc3ccc(Cl)cc3[nH]2)o1 the results were Calb FLC -8, NALP1 yeast inh 1, NALP3 yeast inh 16, ALR inh 97*, ATG4B inh 4 and UCH37 DUB inh 1.
Screening NC(=O)c1cccc(N=Cc2cc(Cl)cc(Cl)c2O)c1 returned Calb FLC -1, NALP1 yeast inh 20, ATG4B inh 20 and UCH37 DUB inh -1.
Cc1ccc(NC(=O)N2CCc3ccccc3C2)cc1 was read as Calb FLC -13, NALP1 yeast inh 65, NALP3 yeast inh 26, ALR inh 4, ATG4B inh 0 and UCH37 DUB inh 3.
Screening O=c1c(C=NN2CCOCC2)c(C(F)(F)F)[nH]n1-c1ccccc1 returned UCH37 DUB inh 2.
`O=C(CCCc1c[nH]c2ccccc12)N1CCN(c2ccc(N3CCOCC3)nn2)CC1` gave Calb FLC -3, NALP1 yeast inh -37, NALP3 yeast inh 3, ALR inh 90*, ATG4B inh -6 and UCH37 DUB inh -54.
Screening CC(=O)c1ccc(S(=O)(=O)NCC(=O)NC(c2nc3ccccc3[nH]2)C(C)C)cc1 (centres undefined) returned NALP3 yeast inh 3, ALR inh 99*, ATG4B inh -54 and UCH37 DUB inh -6.
For CN(C)c1ccc(NS(=O)(=O)c2cc3c4c(c2)CC(=O)N4CCC3)cc1 the results were Calb FLC 1, NALP1 yeast inh 30, NALP3 yeast inh 9, ALR inh 99*, ATG4B inh 1 and UCH37 DUB inh 1.
`Cn1cc(/C=N/Nc2ccccc2)c2ccccc21` gave Calb FLC 101*, NALP1 yeast inh -7, NALP3 yeast inh 24, ALR inh -20 and ATG4B inh -11.
COc1ccccc1NS(=O)(=O)c1cccc(C(=O)NN=C(C)c2ccc(-n3ccnc3)cc2)c1 was read as UCH37 DUB inh 0.
`CCN(CC)c1ccc(/C=N/NC(=O)c2cccc(N3CCCC3=O)c2)cc1` gave Calb FLC -1, NALP1 yeast inh 5, NALP3 yeast inh 23, ALR inh 97* and ATG4B inh -1.
O=C(N/N=C/c1ccc(O)cc1)c1nc(-c2ccccc2)n(-c2ccccc2)n1 was read as Calb FLC -1, NALP1 yeast inh 11, NALP3 yeast inh -10, ALR inh 98* and ATG4B inh -9.
N#Cc1c(SCC(=O)Nc2ccc(Cl)cc2Cl)sc2c(O)cc(=O)[nH]c12 was read as Calb FLC -1, NALP1 yeast inh 0, NALP3 yeast inh 22, ALR inh 99*, ATG4B inh 2 and UCH37 DUB inh 6.
Cc1nn(Cc2ccc(Cl)cc2)c(C)c1N was read as Calb FLC 13, NALP1 yeast inh 5, NALP3 yeast inh -6, ALR inh 94*, ATG4B inh -23 and UCH37 DUB inh 2.
For Cc1nc2cc(C(=O)O)ccc2s1 the results were Calb FLC 36, NALP1 yeast inh -3, NALP3 yeast inh 9, ALR inh -1, ATG4B inh -5 and UCH37 DUB inh 1.
For O=C(NN=Cc1ccccn1)c1cccc(NC(=O)c2ccccc2Cl)c1 the results were UCH37 DUB inh 2.
Screening COc1ccc(C=NN(c2ccccc2)c2ccccc2)cc1O returned UCH37 DUB inh 4.
Screening CCN(CC)S(=O)(=O)c1ccc(N/N=C/c2ccc(O)cc2)nc1 returned Calb FLC 21, NALP1 yeast inh 4, NALP3 yeast inh -32, ALR inh 99* and ATG4B inh 12.
O=C(Nc1ccc(CN2CCOCC2)cc1)c1cc2ccccn2n1 was read as Calb FLC -10, NALP1 yeast inh 27, NALP3 yeast inh 18, ALR inh 85*, ATG4B inh -13 and UCH37 DUB inh 1.
COCCNc1c2c(nc3c(-c4ccccc4)c(C)nn13)CCC2 was read as Calb FLC -2, NALP1 yeast inh 26, NALP3 yeast inh 5, ATG4B inh -4 and UCH37 DUB inh -14.
For COc1ccc(C(=O)Nc2cccc(C(C)=NNC(=O)c3ccc([N+](=O)[O-])c(C)c3)c2)cc1OC the results were UCH37 DUB inh 6.
Screening CCOC(=O)NN=Cc1ccccc1OCc1ccc(Cl)cc1 returned UCH37 DUB inh 6.
Cc1[nH]c2ccccc2c1C=NNc1nc(N2CCCCC2)nc(N2CCCCC2)n1 was read as UCH37 DUB inh 5.
`CC(CC(=O)Nc1ccc(Cl)c(C(F)(F)F)c1)=NNC(=O)c1cccc(O)c1` gave UCH37 DUB inh 0.
`COc1ccc(C(=O)Nn2c(SCC(=O)NCc3ccccc3)nc3ccccc3c2=O)cc1` gave Calb FLC -12, NALP1 yeast inh 38*, NALP3 yeast inh 1, ALR inh -3, ATG4B inh -5 and UCH37 DUB inh 2.
`CCCN1C(=O)C(=NOCC(=O)NCC(F)(F)F)c2ccccc21` gave UCH37 DUB inh 2.
S=C(NCCN1CCOCC1)NC1CCCC1 was read as Calb FLC 51*, NALP1 yeast inh 1, NALP3 yeast inh 11, ALR inh -6, ATG4B inh 4 and UCH37 DUB inh 1.
Screening C/C(=C\c1ccc(N)cc1)c1nc2ccccc2[nH]1 returned Calb FLC -15, NALP1 yeast inh 10, NALP3 yeast inh 4, ALR inh 99*, ATG4B inh -2 and UCH37 DUB inh -3.
For CC(=NNc1cc(N2CCOCC2)nc(C)n1)c1cccc([N+](=O)[O-])c1 the results were UCH37 DUB inh 8.
`Cc1nc(-c2ccc(O)c(O)c2)cs1` gave Calb FLC -16, NALP1 yeast inh 5, NALP3 yeast inh 9, ALR inh 99*, ATG4B inh -7 and UCH37 DUB inh 0.
Screening CS(=O)(=O)Cc1ccc(C(=O)Nc2cccc(-c3nc4ccccc4[nH]3)c2)cc1 returned Calb FLC 4, NALP1 yeast inh 16, NALP3 yeast inh 13, ALR inh -6, ATG4B inh -8 and UCH37 DUB inh 4.
For CC(=NNC(=O)c1ccc(Cl)cc1)c1cccnc1 the results were UCH37 DUB inh 1.
Screening CC1(C)CC(=O)C(C2C3=C(CC(C)(C)CC3=O)Oc3ccccc32)C(=O)C1 (centres undefined) returned Calb FLC 8, NALP1 yeast inh 21, NALP3 yeast inh 7, ALR inh 6, ATG4B inh 1 and UCH37 DUB inh 7.
Screening NCCOc1ccccc1OCCN returned Calb FLC -7, NALP1 yeast inh 1, NALP3 yeast inh 8, ALR inh -30, ATG4B inh 5 and UCH37 DUB inh 1.
COc1cc(CNc2ccc3[nH]c(=O)[nH]c3c2)ccc1OCc1ccc(F)cc1Cl was read as Calb FLC -5, NALP1 yeast inh 19, NALP3 yeast inh 7, ALR inh 30, ATG4B inh 13 and UCH37 DUB inh -2.
Screening COc1ccc(-c2nc(CS(=O)CC(=O)N3CCN(C)CC3)c(C)o2)cc1 (centres undefined) returned Calb FLC 0, NALP1 yeast inh 20, NALP3 yeast inh 7, ALR inh 99*, ATG4B inh -1 and UCH37 DUB inh 1.

Bioassay records as filed in PubChem BioAssay.
